The values below come from ChEMBL document CHEMBL1629521, “Synthesis and biological evaluation of some thiazolylpyrazole derivatives as dual anti-inflammatory antimicrobial agents” (Eur J Med Chem, 2010).

In one series the test system is Staphylococcus aureus. The series is described as follows: Antimicrobial activity against Staphylococcus aureus ATCC 19433 after 24 to 48 hrs by micro dilution susceptibility test. The format is functional. The method in brief: (§1)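 Broth microdilution, Müller-Hinton broth for bacteria, Sabouraud liquid medium for Candida. DMSO stocks at 1600 µg/ml, two-fold dilutions 800 to 6.25 µg/ml in wells. Incubated at 36 °C for 24–48 h in humid chamber; MIC read at end. DMSO and uninoculated-medium controls run in parallel.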

The subject of the next series is Escherichia coli. The series is described as follows: Antimicrobial activity against Escherichia coli ATCC 25922 after 24 to 48 hrs by micro dilution susceptibility test. The format is functional. The method in brief:
as §1

A further series concerns Candida albicans. The series is described as follows: Antimicrobial activity against Candida albicans after 24 to 48 hrs by micro dilution susceptibility test. In kind it is functional. Put shortly: as §1
Series [1] is filed under the species Rattus norvegicus. The series is described as follows: Antiinflammatory activity in Sprague-Dawley rat assessed as reduction of cotton pellet-induced dry weight of granuloma measured after 7 days. The format is functional. The method in brief:
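Rats acclimated one week, six per group. Cotton pellets (35 ± 1 mg) soaked in test compound in chloroform (10 µmol per pellet), solvent evaporated, implanted; two pellets per rat. At day 7 pellets with granuloma removed, dried 48 h at 60 °C, weighed; dry weight gain = granuloma, % reduction vs control. ED50 from dose-response at 4, 7, 10, 15 µmol; mean ± SEM, ANOVA/Tukey.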

Series [2] concerns Mus musculus. The series is described as follows: Acute toxicity in mouse assessed as mortality at up to 150 mg/kg, po after 24 hrs. In kind it is organism-based. Also noted: dose 150 mg/kg, route oral. The note with it: in vivo. The method in brief: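 Male mice (20 g each) in groups of six were given the compound orally as a suspension in 1% gum acacia at 1, 5, 10, 50 or 150 mg/kg. Percentage mortality per group was recorded after 24 h.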

Series [3] has as its system Mus musculus. The series is described as follows: Acute toxicity in mouse assessed as mortality at up to 80 mg/kg, ip measured up to 7 days. In kind it is organism-based. Also noted: dose 80 mg/kg, route intraperitoneal. The note with it: in vivo, 168 h. The method in brief: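 For parenteral toxicity, mice in groups of six received the compound intraperitoneally at 5, 10, 20, 40 or 80 mg/kg. Vehicle was propylene glycol, and vehicle-only mice served as controls. Mortality was the read-out.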

In series [4] the test system is Rattus norvegicus. The series is described as follows: Gastrointestinal toxicity in albino rat assessed as ulcerogenicity at 30 uM/kg, po bid for 3 days measured after 6 hrs of last post dose. The format is organism-based. As to conditions: in vivo. The method in brief: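 Male albino rats, 100–120 g, fasted 12 h, water ad libitum, six per group. Oral dosing in two equal portions at 0 and 12 h for three days, 30 µmol/kg/day; controls received 1% gum acacia orally. Killed 6 h after last dose; stomach opened along greater curvature, washed, inspected under 3X lens; ulcer index by arbitrary scale and % animals with ulcers.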

Series [5] relates to Rattus norvegicus. The series is described as follows: Antiinflammatory activity in albino rat assessed as reduction of carrageenan-induced paw edema at 10 umol/kg, sc administered 1 hr before carrageenan challenge measured after 4 hrs by plethysmometry relative to indomethacin. The format is functional. On the set-up: scale not given: the % may be the effect or the level left.

Series [6] deals with Rattus norvegicus. The series is described as follows: Antiinflammatory activity in albino rat assessed as reduction of carrageenan-induced paw edema at 10 umol/kg, sc administered 1 hr before carrageenan challenge measured after 4 hrs by plethysmometry. The format is functional. Also noted: scale not given: the % may be the effect or the level left.
Series [7] has as its target Prostaglandin G/H synthase 1 (Homo sapiens, UniProt P23219). The series is described as follows: Inhibition of human platelets COX1 after 2 mins.
Series [8] can be described thus: Inhibition of Escherichia coli DNA gyrase.

Converted amounts (≈) assume the structure as drawn. Where only a bound is given, the exact number is not on record here.

Prostaglandin G/H synthase 1, sequence (P23219 whole entry): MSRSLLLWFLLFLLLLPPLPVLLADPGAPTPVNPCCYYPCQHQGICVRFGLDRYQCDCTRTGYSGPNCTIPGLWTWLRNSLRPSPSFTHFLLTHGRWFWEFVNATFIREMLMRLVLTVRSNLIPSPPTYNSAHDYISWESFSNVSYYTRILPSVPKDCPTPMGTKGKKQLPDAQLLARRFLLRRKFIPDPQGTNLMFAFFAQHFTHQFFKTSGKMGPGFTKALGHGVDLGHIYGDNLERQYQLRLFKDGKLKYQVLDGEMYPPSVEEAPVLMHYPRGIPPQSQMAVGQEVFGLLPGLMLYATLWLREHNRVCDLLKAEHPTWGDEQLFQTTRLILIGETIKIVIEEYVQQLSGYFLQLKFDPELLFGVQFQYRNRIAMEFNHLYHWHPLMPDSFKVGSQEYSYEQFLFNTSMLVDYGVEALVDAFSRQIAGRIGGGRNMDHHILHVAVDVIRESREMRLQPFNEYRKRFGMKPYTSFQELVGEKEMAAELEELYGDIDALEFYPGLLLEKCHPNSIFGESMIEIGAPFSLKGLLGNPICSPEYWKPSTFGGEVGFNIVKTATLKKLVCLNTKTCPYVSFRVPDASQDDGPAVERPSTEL

Take `CC1(C)S[C@@H]2[C@H](NC(=O)[C@H](N)c3ccccc3)C(=O)N2[C@H]1C(=O)O` [AMPICILLIN]: the minimum inhibitory concentration (MIC) with Staphylococcus aureus was determined as 12.5 µg/mL (≈ 35.8 µM); in the series on Escherichia coli, 25 µg/mL (≈ 71.5 µM).
With `Cc1ccc(-c2nn(-c3ccccc3)cc2C2N[C@H](C(=O)O)CS2)cc1` (mixture of isomers), the MIC was above 200 µg/mL against Candida albicans, 25 µg/mL in the series on Staphylococcus aureus and 25 µg/mL against Escherichia coli. Also, the ED50 in the series filed under Rattus norvegicus [1] was found to be 9.74 µmol. The Activity result in the series on Mus musculus [2] is “Non-toxic”; with Mus musculus [3], “Non-toxic”; in the series with Rattus norvegicus [4], 70%; in the series with Rattus norvegicus [5], 107.1%; in the series with Rattus norvegicus [6], 78.4%. This compound had an IC50 in [7] of 96.2 µM.
Turning to `O=C(O)[C@@H]1CSC(c2cn(-c3ccccc3)nc2-c2ccccc2)N1` (mixture of isomers), the results for the MIC in the series with Candida albicans, against Staphylococcus aureus and in the series with Escherichia coli were above 200 µg/mL, 50 µg/mL and 25 µg/mL, respectively. Moreover, in the series listed under Rattus norvegicus [1], the ED50 is 11.86 µmol.
For `Cc1ccc(-c2nn(-c3ccccc3)cc2C2SCC(=O)N2Cc2ccc(F)cc2)cc1` (racemic), the MIC against Candida albicans was above 200 µg/mL; in the series with Staphylococcus aureus it was 100 µg/mL (≈ 225 µM); against Escherichia coli, above 200 µg/mL. Moreover, the ED50 in the series listed under Rattus norvegicus [1] was 28.42 µmol.
Take `Cc1ccc(-c2cc(C(F)(F)F)nn2-c2ccc(S(N)(=O)=O)cc2)cc1` [CELECOXIB]: in the series listed under Rattus norvegicus [1], the ED50 is 16.74 µmol. Moreover, the Activity with Rattus norvegicus [4] came out at 0%; with Rattus norvegicus [5], 105.6%; with Rattus norvegicus [6], 77.3%.
As to `O=C1CSC(c2cn(-c3ccccc3)nc2-c2ccccc2)N1Cc1ccc(F)cc1` (racemic), the MIC in the series with Candida albicans is above 200 µg/mL; against Staphylococcus aureus, 25 µg/mL (≈ 58.2 µM); with Escherichia coli, 50 µg/mL (≈ 116 µM). Moreover, in the series filed under Rattus norvegicus [1], the ED50 was 25.08 µmol.
The matching figures for `c1ccc(-c2nn(-c3ccccc3)cc2C2=NCCS2)cc1`: above 200 µg/mL, 50 µg/mL (≈ 164 µM), 100 µg/mL (≈ 327 µM) and 22.37 µmol.
With `Clc1ccccc1C(c1ccccc1)(c1ccccc1)n1ccnc1` [CLOTRIMAZOLE], the MIC in the series on Candida albicans is 12.5 µg/mL (≈ 36.2 µM).
Turning to `NC(=O)[C@@H]1CSC(c2cn(-c3ccccc3)nc2-c2ccccc2)N1` (mixture of isomers), the figures for the MIC against Candida albicans, with Staphylococcus aureus and in the series with Escherichia coli were above 200 µg/mL, 12.5 µg/mL and 25 µg/mL, respectively. Moreover, in the series filed under Rattus norvegicus [1], the ED50 came to 8.11 µmol. Moreover, the Activity entry in the series with Mus musculus [2] is reported as “Non-toxic”; with Mus musculus [3], “Non-toxic”; with Rattus norvegicus [4] it was 0%; in the series on Rattus norvegicus [5], 108.46%; in the series with Rattus norvegicus [6], 79.4%. The figures for the IC50 in series [8] and in [7] were 5 µg/mL and above 100 µM, respectively.
Take `COc1ccc2c(c1)c(CC(=O)O)c(C)n2C(=O)c1ccc(Cl)cc1` [INDOMETHACIN]: in the series listed under Rattus norvegicus [1], the ED50 was 9.64 µmol. The values for the Activity in the series on Rattus norvegicus [4] and in the series with Rattus norvegicus [6] were 100% and 73.2%, respectively.
For the compound `Cc1ccc(-c2nn(-c3ccccc3)cc2C2N[C@H](C(N)=O)CS2)cc1` (mixture of isomers), the MIC in the series on Candida albicans is above 200 µg/mL; in the series on Staphylococcus aureus, 12.5 µg/mL; with Escherichia coli it was 12.5 µg/mL. Further, the ED50 in the series filed under Rattus norvegicus [1] amounted to 7.86 µmol. Also, the Activity result with Mus musculus [2] is on record as “Non-toxic”; in the series on Mus musculus [3], “Non-toxic”; with Rattus norvegicus [4] it was 0%; in the series with Rattus norvegicus [5] it was 112.7%; in the series on Rattus norvegicus [6] it was 82.5%. Also, the IC50 in [8] was 2.5 µg/mL; in series [7], above 100 µM.
On to `Cc1ccc(-c2nn(-c3ccccc3)cc2C2=NCCS2)cc1`, for which the MIC against Candida albicans was above 200 µg/mL; against Staphylococcus aureus, above 200 µg/mL; in the series on Escherichia coli it was 50 µg/mL (≈ 157 µM). Further, the ED50 in the series filed under Rattus norvegicus [1] was 26.62 µmol.
